Measured values as given in ChEMBL document CHEMBL5108039, “Piperazine tethered bergenin heterocyclic hybrids: design, synthesis, anticancer activity, and molecular docking studies” (RSC Med Chem, 2022).

What was measured:
[1] = system: HCT-15; test: Cytotoxicity against human HCT-15 cells assessed as cell growth inhibition; assay type: functional, cell-based
Method in brief: (§1)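 Compounds were dissolved in sterile DMSO as 10 mg ml−1 stocks and tested for in vitro growth inhibition of human cancer cell lines. Doxorubicin was the standard drug and DMSO (0.01%) the vehicle control. IC50 values are reported as means.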

[2] = system: CAL-27; test: Cytotoxicity against human CAL-27 cells assessed as cell growth inhibition; assay type: functional, cell-based; method in brief: as §1
[3] = system: SCC-9; test: Cytotoxicity against human SCC-9 cells assessed as cell growth inhibition; assay type: functional, cell-based; method in brief: as §1
[4] = system: A549; test: Cytotoxicity against human A549 cells assessed as cell growth inhibition; assay type: functional, cell-based
Method in brief: (§2)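 Compounds were dissolved in sterile DMSO as 10 mg ml−1 stocks and tested in vitro for cytotoxicity in a cell-line panel, with DMSO (0.01%) as vehicle control and doxorubicin as standard. Mean IC50 values were reported, and the normal lung epithelial cells were tested up to 100 μM.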

[5] = system: MCF7; test: Cytotoxicity against human MCF7 cells assessed as cell growth inhibition; assay type: functional, cell-based; method in brief: as §1
[6] = Cytotoxicity against human BEAS-2B cells assessed as cell growth inhibition; assay type: toxicity, cell-based; method in brief: as §2
[7] = system: CAL-27; test: Cell cycle arrest in human CAL-27 cells assessed as accumulation at G0/G1 phase at 10 uM incubated for 24 hrs by flow cytometry (reference value: 77.6 %); assay type: functional
[8] = system: CAL-27; test: Cell cycle arrest in human CAL-27 cells assessed as accumulation at G0/G1 phase at 34 uM incubated for 24 hrs by flow cytometry (reference value: 77.6 %); assay type: functional
[9] = system: CAL-27; test: Cell cycle arrest in human CAL-27 cells assessed as accumulation at S phase at 10 uM incubated for 24 hrs by flow cytometry (reference value: 3.6 %); assay type: functional
[10] = system: CAL-27; test: Cell cycle arrest in human CAL-27 cells assessed as accumulation at S phase at 34 uM incubated for 24 hrs by flow cytometry (reference value: 3.6 %); assay type: functional
[11] = system: CAL-27; test: Cell cycle arrest in human CAL-27 cells assessed as accumulation at G2/M phase at 10 uM incubated for 24 hrs by flow cytometry (reference value: 11.9 %); assay type: functional
[12] = system: CAL-27; test: Cell cycle arrest in human CAL-27 cells assessed as accumulation at G2/M phase at 34 uM incubated for 24 hrs by flow cytometry (reference value: 11.9 %); assay type: functional
[13] = system: SCC-9; test: Cell cycle arrest in human SCC-9 cells assessed as accumulation at G0/G1 phase at 17 uM incubated for 24 hrs by flow cytometry (reference value: 70.8 %); assay type: functional
[14] = system: SCC-9; test: Cell cycle arrest in human SCC-9 cells assessed as accumulation at G0/G1 phase at 34 uM incubated for 24 hrs by flow cytometry (reference value: 70.8 %); assay type: functional
[15] = system: SCC-9; test: Cell cycle arrest in human SCC-9 cells assessed as accumulation at S phase at 17 uM incubated for 24 hrs by flow cytometry (reference value: 14.4 %); assay type: functional
[16] = system: SCC-9; test: Cell cycle arrest in human SCC-9 cells assessed as accumulation at S phase at 34 uM incubated for 24 hrs by flow cytometry (reference value: 14.4 %); assay type: functional
[17] = system: SCC-9; test: Cell cycle arrest in human SCC-9 cells assessed as accumulation at G2/M phase at 17 uM incubated for 24 hrs by flow cytometry (reference value: 14.2 %); assay type: functional
[18] = system: SCC-9; test: Cell cycle arrest in human SCC-9 cells assessed as accumulation at G2/M phase at 34 uM incubated for 24 hrs by flow cytometry (reference value: 14.2 %); assay type: functional
[19] = system: CAL-27; test: Induction of apoptosis in human CAL-27 cells assessed as live cells at 10 uM incubated for 24 hrs by Annexin V-FITC/PI staining based flow cytometric analysis (reference value: 99.8 %); assay type: functional
Method in brief: (§3)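 CAL27 cells were treated with vehicle, doxorubicin or test compounds at 10–63 μM, and apoptosis was assessed by annexin V–FITC/PI staining with flow cytometry. Cells were scored as live, early apoptotic, late apoptotic or necrotic. The vehicle was DMSO (0.01%).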

[20] = system: CAL-27; test: Induction of apoptosis in human CAL-27 cells assessed as early apoptotic cells at 10 uM incubated for 24 hrs by Annexin V-FITC/PI staining based flow cytometric analysis (reference value: 0.1 %); assay type: functional; method in brief: as §3
[21] = system: CAL-27; test: Induction of apoptosis in human CAL-27 cells assessed as late apoptotic cells at 10 uM incubated for 24 hrs by Annexin V-FITC/PI staining based flow cytometric analysis (reference value: 0.1 %); assay type: functional; method in brief: as §3
[22] = system: CAL-27; test: Induction of apoptosis in human CAL-27 cells assessed as necrotic cells at 10 uM incubated for 24 hrs by Annexin V-FITC/PI staining based flow cytometric analysis (reference value: 0.0 %); assay type: functional; method in brief: as §3
[23] = system: CAL-27; test: Induction of apoptosis in human CAL-27 cells assessed as live cells at 34 uM incubated for 24 hrs by Annexin V-FITC/PI staining based flow cytometric analysis (reference value: 99.8 %); assay type: functional; method in brief: as §3
[24] = system: CAL-27; test: Induction of apoptosis in human CAL-27 cells assessed as early apoptotic cells at 34 uM incubated for 24 hrs by Annexin V-FITC/PI staining based flow cytometric analysis (reference value: 0.1 %); assay type: functional; method in brief: as §3
[25] = system: CAL-27; test: Induction of apoptosis in human CAL-27 cells assessed as late apoptotic cells at 34 uM incubated for 24 hrs by Annexin V-FITC/PI staining based flow cytometric analysis (reference value: 0.1 %); assay type: functional; method in brief: as §3
[26] = system: CAL-27; test: Induction of apoptosis in human CAL-27 cells assessed as necrotic cells at 34 uM incubated for 24 hrs by Annexin V-FITC/PI staining based flow cytometric analysis (reference value: 0.0 %); assay type: functional
[27] = system: SCC-9; test: Induction of apoptosis in human SCC-9 cells assessed as live cells at 17 uM incubated for 24 hrs by Annexin V-FITC/PI staining based flow cytometric analysis (reference value: 95.7 %); assay type: functional
[28] = system: SCC-9; test: Induction of apoptosis in human SCC-9 cells assessed as early apoptotic cells at 17 uM incubated for 24 hrs by Annexin V-FITC/PI staining based flow cytometric analysis (reference value: 2.8 %); assay type: functional
[29] = system: SCC-9; test: Induction of apoptosis in human SCC-9 cells assessed as late apoptotic cells at 17 uM incubated for 24 hrs by Annexin V-FITC/PI staining based flow cytometric analysis (reference value: 1.4 %); assay type: functional
[30] = system: SCC-9; test: Induction of apoptosis in human SCC-9 cells assessed as necrotic cells at 17 uM incubated for 24 hrs by Annexin V-FITC/PI staining based flow cytometric analysis (reference value: 0.1 %); assay type: functional
[31] = system: SCC-9; test: Induction of apoptosis in human SCC-9 cells assessed as live cells at 34 uM incubated for 24 hrs by Annexin V-FITC/PI staining based flow cytometric analysis (reference value: 95.7 %); assay type: functional
[32] = system: SCC-9; test: Induction of apoptosis in human SCC-9 cells assessed as early apoptotic cells at 34 uM incubated for 24 hrs by Annexin V-FITC/PI staining based flow cytometric analysis (reference value: 2.8 %); assay type: functional
[33] = system: SCC-9; test: Induction of apoptosis in human SCC-9 cells assessed as late apoptotic cells at 34 uM incubated for 24 hrs by Annexin V-FITC/PI staining based flow cytometric analysis (reference value: 1.4 %); assay type: functional
[34] = system: SCC-9; test: Induction of apoptosis in human SCC-9 cells assessed as necrotic cells at 34 uM incubated for 24 hrs by Annexin V-FITC/PI staining based flow cytometric analysis (reference value: 0.1 %); assay type: functional

Work on `COc1c(O)c(CN2CCN(CC(=O)Nc3nc(-c4ccccc4)cs3)CC2)c2c(c1O)C1O[C@H](CO)[C@@H](O)[C@H](O)C1OC2=O` (some centres undefined) yielded an IC50 [1] of 69.7 µM, an IC50 [2] of 20.7 µM and an IC50 [3] of 34.4 µM. It also gave an IC50 [4] of over 100 µM, an IC50 [5] of over 100 µM and an IC50 [6] of over 100 µM. For the same compound, the Activity [7] was 87.4%, the Activity [8] was 85.6% and the Activity [9] was 2.9%. It also gave an Activity [10] of 4.1%, an Activity [11] of 10.6% and an Activity [12] of 10.8%. The Activity [13] was 71%, the Activity [14] was 73.6% and the Activity [15] was 16.5%. It also gave an Activity [16] of 12.6%, an Activity [17] of 11.8% and an Activity [18] of 10.3%. It also gave an Activity [19] of 94.5%, an Activity [20] of 1.2% and an Activity [21] of 2.2%. For the same compound, the Activity [22] was 2%, the Activity [23] was 88.7% and the Activity [24] was 2.2%. It also gave an Activity [25] of 4.8%, an Activity [26] of 4.3% and an Activity [27] of 28%. For the same compound, the Activity [28] was 28.8%, the Activity [29] was 42% and the Activity [30] was 1.3%. The Activity [31] was 20.2%, the Activity [32] was 32.4% and the Activity [33] was 45.6%. The Activity [34] was 1.8%.
